Reference: ChEMBL document CHEMBL4196105, “Discovery of β-Arrestin Biased Ligands of 5-HT7R” (J Med Chem, 2018)
Active and inactive are the calls of the source. The calls are words filed in the database; no cut-off is given here.

Columns and labels:
[1] = biological target: 5-hydroxytryptamine receptor 6 (Homo sapiens, UniProt P50406); test: Displacement of [3H]LSD from human 5-HT6 receptor expressed in HEK cell membranes after 1.5 hrs by microbeta scintillation counting method
How it was run: (§1)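 Radioligand binding performed by the NIMH Psychoactive Drug Screening Program. Crude membranes from cells expressing recombinant receptor, with [3H]LSD, in 50 mM Tris-HCl, 10 mM MgCl2, 1 mM EDTA, pH 7.4. Eleven test concentrations. Incubated 1.5 h at room temperature, protected from light. Filtered onto PEI-soaked GF/B filters, then scintillation counting. IC50 converted to Ki; at least three experiments in triplicate.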

[2] = species: Homo sapiens; test: Selectivity index, ratio of Ki for human 5-HT2C receptor to Ki for human 5-HT7 receptor
How it was run: (§2)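 Selectivity index taken as Ki at the other 5-HT receptor subtype divided by Ki at 5-HT7R, each from [3H]LSD membrane binding run by the NIMH PDSP. Ki values are means of at least three experiments in triplicate.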

[3] = species: Homo sapiens; test: Selectivity index, ratio of Ki for human 5-HT2B receptor to Ki for human 5-HT7 receptor; how it was run: as §2
[4] = species: Homo sapiens; test: Selectivity index, ratio of Ki for human 5-HT3 receptor to Ki for human 5-HT7 receptor; how it was run: as §2
[5] = biological target: T1, 5-hydroxytryptamine receptor 7 (Homo sapiens, UniProt P34969); test: Agonist activity at tTA containing TCS cleavage site-fused 5-HT7 receptor (unknown origin) expressed in tTA-dependent luciferase reporter/TEV-fused beta-arrestin2 expressing HTLA cells assessed as induction of beta-arrestin2 recruitment after 22 hrs by Tango assay relative to 5-HT; type: functional, cell-based
T1 sequence (P34969 whole entry, the tested form may be a part): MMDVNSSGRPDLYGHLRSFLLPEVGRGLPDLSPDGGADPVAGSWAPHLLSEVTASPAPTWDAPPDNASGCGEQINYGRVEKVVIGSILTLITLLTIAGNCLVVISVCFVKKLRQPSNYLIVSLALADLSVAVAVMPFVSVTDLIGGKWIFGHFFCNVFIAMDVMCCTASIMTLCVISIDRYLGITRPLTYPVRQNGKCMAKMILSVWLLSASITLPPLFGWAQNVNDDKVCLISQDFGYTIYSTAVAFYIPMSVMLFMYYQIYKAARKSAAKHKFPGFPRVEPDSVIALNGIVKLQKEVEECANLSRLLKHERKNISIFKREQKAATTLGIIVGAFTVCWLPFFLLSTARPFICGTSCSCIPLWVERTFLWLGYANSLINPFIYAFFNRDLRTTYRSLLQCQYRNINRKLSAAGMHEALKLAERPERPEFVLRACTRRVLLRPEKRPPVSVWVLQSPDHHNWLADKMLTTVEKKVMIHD
How it was run: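 HTLA cells (HEK293 stably expressing tTA-dependent luciferase reporter and β-arrestin2-TEV) transiently transfected with 5-HT7R-TCS-tTA. Plated in 1% dialysed FBS medium for 6 h, then given test compounds at 0.01 nM-100 μM final, about 22 h. Antagonist mode adds 1 μM 5-HT. BrightGlo luminescence read. Normalised to 5-HT (100%) and vehicle (0%). Three experiments, at least triplicate.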

[6] = biological target: 5-hydroxytryptamine receptor 1B (Homo sapiens, UniProt P28222); test: Displacement of [3H]LSD from human 5-HT1B receptor expressed in HEK cell membranes after 1.5 hrs by microbeta scintillation counting method; how it was run: as §1
5-hydroxytryptamine receptor 1B, sequence (P28222 whole entry): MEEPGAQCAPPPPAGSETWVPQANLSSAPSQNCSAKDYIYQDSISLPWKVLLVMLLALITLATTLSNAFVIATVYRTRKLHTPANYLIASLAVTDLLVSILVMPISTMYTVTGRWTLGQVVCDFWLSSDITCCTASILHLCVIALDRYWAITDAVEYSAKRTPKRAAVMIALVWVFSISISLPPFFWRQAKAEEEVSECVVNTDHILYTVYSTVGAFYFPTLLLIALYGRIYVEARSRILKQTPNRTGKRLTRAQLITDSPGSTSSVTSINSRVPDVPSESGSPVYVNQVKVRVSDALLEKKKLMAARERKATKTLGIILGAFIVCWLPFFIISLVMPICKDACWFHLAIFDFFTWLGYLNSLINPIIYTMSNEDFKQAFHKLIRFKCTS

[7] = species: Homo sapiens; test: Selectivity index, ratio of Ki for human 5-HT2A receptor to Ki for human 5-HT7 receptor; how it was run: as §2
[8] = biological target: 5-hydroxytryptamine receptor 4 (Homo sapiens, UniProt Q13639); test: Displacement of [3H]LSD from human 5-HT4 receptor expressed in HEK cell membranes after 1.5 hrs by microbeta scintillation counting method; how it was run: as §1
5-hydroxytryptamine receptor 4, sequence (Q13639 whole entry): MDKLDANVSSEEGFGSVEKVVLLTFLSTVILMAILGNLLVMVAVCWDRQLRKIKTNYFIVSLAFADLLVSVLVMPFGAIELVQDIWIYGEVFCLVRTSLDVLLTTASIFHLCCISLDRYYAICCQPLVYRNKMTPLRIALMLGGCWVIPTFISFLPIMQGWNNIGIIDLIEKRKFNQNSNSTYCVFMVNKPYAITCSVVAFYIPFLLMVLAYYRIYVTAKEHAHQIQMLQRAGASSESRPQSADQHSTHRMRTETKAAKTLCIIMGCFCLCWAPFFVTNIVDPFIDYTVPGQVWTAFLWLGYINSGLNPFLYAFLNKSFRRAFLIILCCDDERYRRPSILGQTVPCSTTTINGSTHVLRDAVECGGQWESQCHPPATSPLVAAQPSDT

[9] = biological target: 5-hydroxytryptamine receptor 5A (Homo sapiens, UniProt P47898); test: Displacement of [3H]LSD from human 5-HT5A receptor expressed in HEK cell membranes after 1.5 hrs by microbeta scintillation counting method; how it was run: as §1
5-hydroxytryptamine receptor 5A, sequence (P47898 whole entry): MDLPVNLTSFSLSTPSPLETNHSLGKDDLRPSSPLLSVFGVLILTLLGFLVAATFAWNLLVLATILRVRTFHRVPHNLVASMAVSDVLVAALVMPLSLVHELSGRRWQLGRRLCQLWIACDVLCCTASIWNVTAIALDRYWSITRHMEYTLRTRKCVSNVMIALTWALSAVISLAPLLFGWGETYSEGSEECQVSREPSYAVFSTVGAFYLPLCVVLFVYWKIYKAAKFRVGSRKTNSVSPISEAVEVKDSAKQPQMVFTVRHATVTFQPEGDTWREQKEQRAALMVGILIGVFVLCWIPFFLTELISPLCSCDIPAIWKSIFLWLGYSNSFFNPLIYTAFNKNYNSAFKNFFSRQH

[10] = biological target: T2, 5-hydroxytryptamine receptor 2C (Homo sapiens, UniProt P28335); test: Displacement of [3H]LSD from human 5-HT2C receptor expressed in HEK cell membranes after 1.5 hrs by microbeta scintillation counting method; how it was run: as §1
T2 sequence (P28335 whole entry): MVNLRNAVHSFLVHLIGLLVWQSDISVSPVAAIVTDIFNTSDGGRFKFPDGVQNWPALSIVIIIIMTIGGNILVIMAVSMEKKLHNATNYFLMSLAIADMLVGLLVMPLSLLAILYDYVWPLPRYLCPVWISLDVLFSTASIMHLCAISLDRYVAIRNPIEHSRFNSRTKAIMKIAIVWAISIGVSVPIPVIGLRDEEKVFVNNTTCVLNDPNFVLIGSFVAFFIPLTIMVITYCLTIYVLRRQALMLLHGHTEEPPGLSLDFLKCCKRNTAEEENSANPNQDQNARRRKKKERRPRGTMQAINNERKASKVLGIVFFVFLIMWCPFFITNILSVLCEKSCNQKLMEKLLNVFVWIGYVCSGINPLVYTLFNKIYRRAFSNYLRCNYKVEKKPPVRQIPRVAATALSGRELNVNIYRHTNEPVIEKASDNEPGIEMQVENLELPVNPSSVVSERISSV

[11] = biological target: T1, 5-hydroxytryptamine receptor 7
[12] = biological target: 5-hydroxytryptamine receptor 2B (Homo sapiens, UniProt P41595); test: Displacement of [3H]LSD from human 5-HT2B receptor expressed in HEK cell membranes after 1.5 hrs by microbeta scintillation counting method
5-hydroxytryptamine receptor 2B, sequence (P41595 whole entry, the tested form may be a part): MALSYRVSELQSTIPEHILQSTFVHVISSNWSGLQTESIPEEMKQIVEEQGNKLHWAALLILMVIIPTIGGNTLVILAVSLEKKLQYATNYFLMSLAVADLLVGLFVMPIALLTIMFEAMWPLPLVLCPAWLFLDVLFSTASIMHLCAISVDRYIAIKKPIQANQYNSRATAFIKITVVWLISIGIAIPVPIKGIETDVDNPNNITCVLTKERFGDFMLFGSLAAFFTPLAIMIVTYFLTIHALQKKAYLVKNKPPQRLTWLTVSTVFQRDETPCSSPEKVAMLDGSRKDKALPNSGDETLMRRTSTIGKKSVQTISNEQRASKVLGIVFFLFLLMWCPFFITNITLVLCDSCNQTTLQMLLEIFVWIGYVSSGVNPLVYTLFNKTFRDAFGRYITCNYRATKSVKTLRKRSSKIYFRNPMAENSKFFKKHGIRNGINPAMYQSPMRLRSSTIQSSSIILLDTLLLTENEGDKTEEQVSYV

[13] = biological target: T1, 5-hydroxytryptamine receptor 7; test: Antagonist activity at tTA containing TCS cleavage site-fused 5-HT7 receptor (unknown origin) expressed in tTA-dependent luciferase reporter/TEV-fused beta-arrestin2 expressing HTLA cells assessed as inhibition of 5-HT-induced beta-arrestin2 recruitment after 22 hrs by Tango assay; type: functional, cell-based
[14] = biological target: 5-hydroxytryptamine receptor 2A (Homo sapiens, UniProt P28223); test: Displacement of [3H]LSD from human 5-HT2A receptor expressed in HEK cell membranes after 1.5 hrs by microbeta scintillation counting method; how it was run: as §1
5-hydroxytryptamine receptor 2A, sequence (P28223 whole entry): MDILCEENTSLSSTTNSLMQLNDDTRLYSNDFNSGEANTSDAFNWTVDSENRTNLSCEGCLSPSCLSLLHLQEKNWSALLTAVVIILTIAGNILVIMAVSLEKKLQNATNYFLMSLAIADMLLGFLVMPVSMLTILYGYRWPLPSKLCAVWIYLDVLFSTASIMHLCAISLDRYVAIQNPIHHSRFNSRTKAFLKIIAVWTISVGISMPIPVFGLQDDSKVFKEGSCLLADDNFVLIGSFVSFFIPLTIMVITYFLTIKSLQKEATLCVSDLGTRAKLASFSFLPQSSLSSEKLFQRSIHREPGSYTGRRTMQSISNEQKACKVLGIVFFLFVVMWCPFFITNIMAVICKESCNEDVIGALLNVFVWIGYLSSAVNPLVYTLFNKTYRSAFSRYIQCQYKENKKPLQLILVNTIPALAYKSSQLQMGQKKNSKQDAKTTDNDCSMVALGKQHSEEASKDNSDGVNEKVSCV

[15] = biological target: T3, 5-hydroxytryptamine receptor 1A (Homo sapiens, UniProt P08908); test: Displacement of [3H]LSD from human 5-HT1A receptor expressed in HEK cell membranes after 1.5 hrs by microbeta scintillation counting method; how it was run: as §1
T3 sequence (P08908 whole entry): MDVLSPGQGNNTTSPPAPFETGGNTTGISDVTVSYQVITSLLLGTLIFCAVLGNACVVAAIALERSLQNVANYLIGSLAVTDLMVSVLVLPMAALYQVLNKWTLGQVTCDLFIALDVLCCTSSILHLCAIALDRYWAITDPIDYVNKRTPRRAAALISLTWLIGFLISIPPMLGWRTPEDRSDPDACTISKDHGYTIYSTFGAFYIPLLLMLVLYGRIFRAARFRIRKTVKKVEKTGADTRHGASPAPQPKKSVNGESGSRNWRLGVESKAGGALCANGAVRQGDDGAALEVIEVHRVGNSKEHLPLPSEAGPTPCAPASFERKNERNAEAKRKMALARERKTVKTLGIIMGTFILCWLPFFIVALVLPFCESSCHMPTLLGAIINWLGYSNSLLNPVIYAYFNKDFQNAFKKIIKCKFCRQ

[16] = biological target: 5-hydroxytryptamine receptor 1E (Homo sapiens, UniProt P28566); test: Displacement of [3H]LSD from human 5-HT1E receptor expressed in HEK cell membranes after 1.5 hrs by microbeta scintillation counting method; how it was run: as §1
5-hydroxytryptamine receptor 1E, sequence (P28566 whole entry): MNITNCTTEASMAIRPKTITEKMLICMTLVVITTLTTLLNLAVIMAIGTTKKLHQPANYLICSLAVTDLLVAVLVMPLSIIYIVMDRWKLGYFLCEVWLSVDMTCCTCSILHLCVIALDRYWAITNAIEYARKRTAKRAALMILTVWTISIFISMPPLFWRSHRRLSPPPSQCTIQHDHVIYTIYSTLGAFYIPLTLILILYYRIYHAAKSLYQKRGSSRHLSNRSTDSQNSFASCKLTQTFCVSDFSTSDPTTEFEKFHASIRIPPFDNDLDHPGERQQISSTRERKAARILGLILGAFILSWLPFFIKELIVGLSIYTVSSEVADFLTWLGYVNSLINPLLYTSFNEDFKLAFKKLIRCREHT

[17] = biological target: T1, 5-hydroxytryptamine receptor 7; test: Antagonist activity at human 5-HT7 receptor expressed in HEK293 cells assessed as inhibition of Gs protein-mediated cAMP accumulation by luminescence-based assay relative to SB269970; type: functional, cell-based
How it was run: (§3)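 HEK293 cells transiently transfected by calcium phosphate with human 5-HT7R and GloSensor-22F cAMP biosensor. After 5-6 h recovery, loaded with GloSensor reagent in HBSS/20 mM HEPES, pH 7.4. Test compounds at 0.01 nM-100 μM final; antagonist mode uses 5-HT stimulation. Luminescence read. Data normalised to 5-HT or SB269970 (100%) and vehicle (0%). Three experiments, at least triplicate.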

[18] = species: Homo sapiens; test: Selectivity index, ratio of Ki for human 5-HT5A receptor to Ki for human 5-HT7 receptor; how it was run: as §2
[19] = biological target: T1, 5-hydroxytryptamine receptor 7; remark: listed apart in the source
[20] = biological target: T4, 5-hydroxytryptamine receptor 3A (Homo sapiens, UniProt P46098); test: Displacement of [3H]LSD from human 5-HT3 receptor expressed in HEK cell membranes after 1.5 hrs by microbeta scintillation counting method; how it was run: as §1
T4 sequence (P46098 whole entry): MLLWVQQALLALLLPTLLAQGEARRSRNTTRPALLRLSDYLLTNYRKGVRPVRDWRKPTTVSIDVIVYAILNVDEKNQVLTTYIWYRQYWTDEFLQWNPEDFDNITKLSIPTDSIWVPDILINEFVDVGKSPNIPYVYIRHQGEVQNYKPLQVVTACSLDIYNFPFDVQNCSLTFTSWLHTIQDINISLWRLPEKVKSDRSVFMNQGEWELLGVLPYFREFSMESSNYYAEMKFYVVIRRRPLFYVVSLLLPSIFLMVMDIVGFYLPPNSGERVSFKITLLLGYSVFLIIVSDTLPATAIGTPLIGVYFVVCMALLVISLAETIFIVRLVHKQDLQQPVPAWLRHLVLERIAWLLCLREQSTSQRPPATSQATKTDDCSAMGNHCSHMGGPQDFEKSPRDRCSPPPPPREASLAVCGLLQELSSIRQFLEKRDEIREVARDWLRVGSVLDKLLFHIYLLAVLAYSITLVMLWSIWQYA

[21] = biological target: 5-hydroxytryptamine receptor 1D (Homo sapiens, UniProt P28221); test: Displacement of [3H]LSD from human 5-HT1D receptor expressed in HEK cell membranes after 1.5 hrs by microbeta scintillation counting method; how it was run: as §1
5-hydroxytryptamine receptor 1D, sequence (P28221 whole entry): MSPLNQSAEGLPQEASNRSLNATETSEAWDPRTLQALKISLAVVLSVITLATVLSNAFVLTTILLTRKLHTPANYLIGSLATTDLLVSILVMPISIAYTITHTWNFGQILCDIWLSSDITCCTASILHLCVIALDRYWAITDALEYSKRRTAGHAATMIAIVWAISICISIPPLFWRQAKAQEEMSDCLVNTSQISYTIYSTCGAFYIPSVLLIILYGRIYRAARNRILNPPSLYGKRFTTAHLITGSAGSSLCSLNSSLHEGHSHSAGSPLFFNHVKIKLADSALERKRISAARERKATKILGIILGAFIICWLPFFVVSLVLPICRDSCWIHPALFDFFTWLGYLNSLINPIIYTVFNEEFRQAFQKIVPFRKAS

[22] = biological target: T1, 5-hydroxytryptamine receptor 7; test: Inverse agonist activity at human 5-HT7 receptor expressed in HEK293 cells assessed as decrease in Gs protein-mediated cAMP accumulation by luminescence-based assay; type: functional, cell-based; how it was run: as §3
[23] = species: Homo sapiens; test: Selectivity index, ratio of Ki for human 5-HT6 receptor to Ki for human 5-HT7 receptor; how it was run: as §2
[24] = test system: Mus musculus; test: Sleep promoting activity in C57B1/6J mouse assessed as decrease in total rapid eye movement sleep time at 30 mg/kg, ip measured over 8 hrs by electroencephalogram method; type: functional; set-up: scale not given: the % may be the effect or the level left
How it was run: (§4)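 Adult male C57Bl/6J mice, 10 weeks old, with parietal EEG screw electrodes implanted under ketamine. EEG and EMG recorded for 8 h from 9 AM, starting one day before dosing as baseline. On test day, 30 mg/kg i.p. at the start of the light phase, with EEG/EMG recorded for 8 h and scored in 2-h bins. n = 6-9 per group; mean ± SEM versus vehicle.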

[25] = test system: Mus musculus; test: Sleep promoting activity in C57B1/6J mouse assessed as duration of total non-rapid eye movement sleep time at 30 mg/kg, ip measured over 8 hrs by electroencephalogram method (reference value: 252 +/- 22.7 mins); type: functional; how it was run: as §4
[26] = species: Homo sapiens; test: Selectivity index, ratio of Ki for human 5-HT1E receptor to Ki for human 5-HT7 receptor; how it was run: as §2
[27] = species: Homo sapiens; test: Selectivity index, ratio of Ki for human 5-HT1D receptor to Ki for human 5-HT7 receptor; how it was run: as §2
[28] = biological target: T1, 5-hydroxytryptamine receptor 7; test: Displacement of [3H]LSD from human 5-HT7 receptor expressed in HEK cell membranes after 1.5 hrs by microbeta scintillation counting method
[29] = biological target: T1, 5-hydroxytryptamine receptor 7; test: Displacement of [3H]LSD from human 5-HT7 receptor expressed in HEK cell membranes at 10 uM after 1.5 hrs by microbeta scintillation counting method
How it was run: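 [3H]LSD binding to recombinant 5-HT7R membranes in Tris-HCl/MgCl2/EDTA buffer, pH 7.4, 1.5 h at room temperature, filtration and scintillation counting. Percent inhibition at a single 10 μM test concentration.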

5-hydroxytryptamine receptor 6, sequence (P50406 whole entry): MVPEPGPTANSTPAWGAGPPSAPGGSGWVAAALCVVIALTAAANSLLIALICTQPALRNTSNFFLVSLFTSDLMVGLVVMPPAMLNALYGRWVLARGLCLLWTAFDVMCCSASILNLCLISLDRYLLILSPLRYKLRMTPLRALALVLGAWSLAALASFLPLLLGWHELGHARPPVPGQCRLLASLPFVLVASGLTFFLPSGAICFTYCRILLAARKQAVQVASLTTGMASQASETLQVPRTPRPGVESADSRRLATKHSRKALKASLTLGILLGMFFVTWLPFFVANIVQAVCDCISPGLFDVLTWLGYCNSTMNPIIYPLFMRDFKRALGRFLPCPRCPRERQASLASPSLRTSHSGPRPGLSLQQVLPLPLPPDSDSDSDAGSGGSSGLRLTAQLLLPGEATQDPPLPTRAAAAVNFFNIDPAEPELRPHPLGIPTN

Ki [1] [nM]	Ratio Ki [2]	Ratio Ki [3]	Emax [5] [%]	Ki [6] [nM]	Ratio Ki [7]	Ki [8] [nM]	Ki [9] [nM]	Ki [10] [nM]	EC50 [11] [nM]	Ki [12] [nM]	inhibition [13]	Ki [14] [nM]	Ki [15] [nM]	Ki [16] [nM]	Imax [17] [%]	IC50 [19] [nM]	Ki [20] [nM]	Ki [21] [nM]	Activity [22]	Structure (SMILES)	other results
> 10000	14.8	9.5	38.2	> 10000	8.9	> 10000	1230	785	135	505	inactive	471	> 10000	> 10000	98	2460	703	> 10000	Active	Fc1ccc(-c2noc3c2CCNCC3)cc1	Ratio Ki [4]: 13.3; Ratio Ki [18]: 23.2
360	15.7	3.5	47.1	> 10000	5.7	> 10000	> 10000	1100	113	247	inactive	399	> 10000	> 10000	94.9	3970	303	> 10000	Active	Clc1ccc(-c2noc3c2CCNCC3)cc1	Ratio Ki [4]: 4.3; Ratio Ki [23]: 5.1
–	–	–	< 20	–	–	–	–	–	–	–	–	–	–	–	–	–	–	–	Active	CC1CCN(CC[C@H]2CCCN2S(=O)(=O)c2cccc(O)c2)CC1	Activity [24]: 37.1%; Time [25]: 252 min
109	6.3	2.3	50.9	> 10000	3.4	> 10000	> 10000	296	165	106	inactive	159	> 10000	890	97.4	2560	> 10000	165	Active	Cc1ccc(-c2n[nH]c3c2CCNCC3)cc1	Ratio Ki [26]: 18.9; Ratio Ki [23]: 2.3; Ratio Ki [27]: 3.5
–	–	–	–	–	–	–	–	–	–	–	–	–	–	–	–	–	–	–	–	Cc1ccccc1-c1noc2c1CCNCC2	Ki [28]: > 10000 nM; inhibition [29]: < 50%
